Active and inactive are the calls of the source. The calls are words filed in the database; no cut-off is given here.

A short description of data set [1]: Cmax in rat at 10 mg/kg, po. In kind it is ADME, organism-based. More on the design: dose 10 mg/kg, route oral. The settings on record: in vivo. The essentials: (§1)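 Rat pharmacokinetics after dosing at 5 mg/kg iv and 10 mg/kg po. Parameters derived: plasma clearance, oral Cmax, oral half-life, dose-normalised oral AUC and oral bioavailability (F).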
Data set [2] is filed under the species Homo sapiens. The data set can be described thus: Selectivity for ratio of IC50 for human DPP4 to IC50 for human DPP2.
Data set [3] concerns Mus musculus. The data set is described as follows: Reduction in glucose excursion in C57BL/6J lean mouse at 1 mg/kg, po pretreated 30 mins before glucose challenge measured after 120 mins by oral glucose tolerance test relative to control. In kind it is functional. More on the design: scale not given: the % may be the effect or the level left. The essentials:
(§2)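 Fasted overnight: adult male C57BL/6 mice (20–25 g, 6–8 weeks old, n = 6/group), grouped by tail-vein glucometer reading. Oral gavage of test agent in distilled water at −30 min (1, 3 or 10 mg/kg), then 3 g/kg oral glucose (400 mg/mL) at 0 min.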

Data set [4] can be described thus: Oral bioavailability in rat at 10 mg/kg, po. The data set is classed as ADME, organism-based. The note with it: in vivo. In a few lines: as §1
The next data set deals with T1, Prolyl endopeptidase FAP (Homo sapiens, UniProt Q12884).
T1 sequence (Q12884 whole entry): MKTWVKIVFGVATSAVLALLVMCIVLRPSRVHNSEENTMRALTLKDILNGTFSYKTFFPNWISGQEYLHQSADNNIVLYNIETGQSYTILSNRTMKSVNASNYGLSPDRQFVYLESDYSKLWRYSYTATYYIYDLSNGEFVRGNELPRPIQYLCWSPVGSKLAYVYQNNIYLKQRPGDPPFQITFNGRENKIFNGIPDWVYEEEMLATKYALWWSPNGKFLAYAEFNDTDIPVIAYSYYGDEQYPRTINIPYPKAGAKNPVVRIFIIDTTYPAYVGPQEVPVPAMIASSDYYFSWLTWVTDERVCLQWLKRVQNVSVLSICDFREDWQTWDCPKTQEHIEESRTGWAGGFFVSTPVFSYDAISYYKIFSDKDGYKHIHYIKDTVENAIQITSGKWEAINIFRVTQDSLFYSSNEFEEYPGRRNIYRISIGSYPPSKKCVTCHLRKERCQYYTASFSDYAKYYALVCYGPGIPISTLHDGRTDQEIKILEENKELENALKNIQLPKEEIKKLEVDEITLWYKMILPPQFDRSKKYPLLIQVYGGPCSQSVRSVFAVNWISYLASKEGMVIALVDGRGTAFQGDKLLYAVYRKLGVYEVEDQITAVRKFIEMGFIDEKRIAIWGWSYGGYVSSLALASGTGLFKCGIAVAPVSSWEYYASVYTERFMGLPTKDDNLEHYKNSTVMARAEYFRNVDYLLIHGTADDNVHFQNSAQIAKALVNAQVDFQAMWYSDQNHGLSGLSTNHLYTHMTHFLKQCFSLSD
The data set is described as follows: Inhibition of human FAP.

Data set [5] has as its system Mus musculus. The data set is described as follows: Reduction in glucose AUC in C57BL/6J diet-induced obese mouse at 3 mg/kg, po pretreated 30 mins before glucose challenge measured after 120 mins by oral glucose tolerance test relative to control. In kind it is functional. More on the design: scale not given: the % may be the effect or the level left. The essentials:
(§3)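 Male C57BL/6j DIO mice (40–50 g, 27 weeks old, n = 6/group) fasted overnight and grouped by tail-vein glucometer reading. Test agent given by oral gavage in distilled water, then 3 g/kg glucose orally (400 mg/mL in water) 30 min later.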

A short description of data set [6]: Plasma clearance in rat at 5 mg/kg, iv or 10 mg/kg, po. In kind it is ADME, organism-based. The essentials: as §1
Data set [7] deals with Mus musculus. The data set is described as follows: Reduction in glucose AUC in C57BL/6J diet-induced obese mouse at 10 mg/kg, po pretreated 30 mins before glucose challenge measured after 120 mins by oral glucose tolerance test relative to control. In kind it is functional. The arrangement: scale not given: the % may be the effect or the level left. In a few lines:
as §3

For data set [8], the species on record is Homo sapiens. The data set can be described thus: Selectivity for ratio of IC50 for human DPP4 to IC50 for human DPP8.
For data set [9], the system named is Rattus norvegicus. The data set is described as follows: Inhibition of DPP4 in Wistar rat plasma at 10 mg/kg, po after 24 hrs. The data set is classed as functional, organism-based. More on the design: dose 10 mg/kg. The essentials: (§4)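 Adult male Wistar rats (n = 4–6/group) given a single oral gavage of 10 mg/kg in 0.5% methyl cellulose. Tail-vein blood (25–50 µl) taken at timed points and plasma kept frozen. Plasma (10 µl) mixed with 150 µM Gly-Pro-AMC in 25 mM Tris-HCl pH 7.4, 140 mM NaCl, 10 mM KCl, 0.1% BSA. Fluorescence read at ex 390/em 460 nm. Activity in U/mL; mean ± SEM.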

For data set [10], the system named is Rattus norvegicus. The data set is described as follows: Inhibition of DPP4 in Wistar rat plasma at 10 mg/kg, po within 30 mins. The data set is classed as functional. The settings on record: 0.5 h. In a few lines:
as §4

In data set [11] the test system is Mus musculus. The data set can be described thus: Reduction in glucose excursion in po dosed C57BL/6J lean mouse pretreated for 30 mins before glucose challenge measured after 120 mins by oral glucose tolerance test. The data set is classed as functional, organism-based. The essentials: as §2
Data set [12] has as its target T2, Endothelin-converting enzyme 1 (Homo sapiens) (UniProt P42892).
T2 sequence (whole entry): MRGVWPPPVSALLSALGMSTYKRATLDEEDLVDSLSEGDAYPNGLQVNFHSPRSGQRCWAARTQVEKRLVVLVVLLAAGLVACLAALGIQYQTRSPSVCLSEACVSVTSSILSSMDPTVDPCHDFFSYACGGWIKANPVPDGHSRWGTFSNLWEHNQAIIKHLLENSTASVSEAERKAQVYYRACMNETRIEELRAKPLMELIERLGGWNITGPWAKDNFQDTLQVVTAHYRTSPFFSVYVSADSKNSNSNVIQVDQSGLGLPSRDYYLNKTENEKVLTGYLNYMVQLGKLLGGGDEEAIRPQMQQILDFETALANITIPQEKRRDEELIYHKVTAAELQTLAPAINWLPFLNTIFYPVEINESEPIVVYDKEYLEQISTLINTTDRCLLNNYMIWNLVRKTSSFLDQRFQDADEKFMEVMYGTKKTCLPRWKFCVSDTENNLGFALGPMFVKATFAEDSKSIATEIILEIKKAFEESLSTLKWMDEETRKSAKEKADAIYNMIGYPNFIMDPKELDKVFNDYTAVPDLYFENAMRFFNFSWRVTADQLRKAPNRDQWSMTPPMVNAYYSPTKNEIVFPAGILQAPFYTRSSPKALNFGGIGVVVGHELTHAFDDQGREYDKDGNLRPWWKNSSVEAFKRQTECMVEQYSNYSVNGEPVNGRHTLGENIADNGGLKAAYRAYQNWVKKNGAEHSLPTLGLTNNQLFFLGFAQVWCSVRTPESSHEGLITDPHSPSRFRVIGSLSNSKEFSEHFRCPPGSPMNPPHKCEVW
The data set can be described thus: Inhibition of ECE-1 at 10 uM. The essentials: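 Part of a panel of 167 enzyme assays; percent inhibition at a test concentration of 10 µM.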

For data set [13], the species on record is Homo sapiens. The data set is described as follows: Selectivity for ratio of IC50 for human DPP4 to IC50 for human FAP.
For a further data set, the target named is hERG (KCNH2) (Homo sapiens, UniProt Q12809). The data set is described as follows: Inhibition of human ERG at 10 uM. In a few lines: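 hERG binding; percent inhibition at a test concentration of 10 µM.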
Data set [14] deals with Mus musculus. The data set is described as follows: Reduction in glucose AUC in C57BL/6J diet-induced obese mouse at 1 mg/kg, po pretreated 30 mins before glucose challenge measured after 120 mins by oral glucose tolerance test relative to control. More on the design: scale not given: the % may be the effect or the level left. The data set is classed as functional. The essentials: as §3

The subject of data set [15] is Mus musculus. The data set can be described thus: Reduction in glucose excursion in C57BL/6J lean mouse at 10 mg/kg, po pretreated 30 mins before glucose challenge measured after 120 mins by oral glucose tolerance test relative to control. More on the design: scale not given: the % may be the effect or the level left. In kind it is functional. The essentials: as §2

In the next data set the target is Dipeptidyl peptidase 2 (Homo sapiens, UniProt Q9UHL4). The data set is described as follows: Inhibition of human DPP2.
The nature of data set [16]: Half life in rat at 10 mg/kg, po. In kind it is ADME, organism-based. More on the design: dose 10 mg/kg, route oral. The settings on record: in vivo. In a few lines:
as §1

Chain of hERG (KCNH2) (Q12809 whole entry): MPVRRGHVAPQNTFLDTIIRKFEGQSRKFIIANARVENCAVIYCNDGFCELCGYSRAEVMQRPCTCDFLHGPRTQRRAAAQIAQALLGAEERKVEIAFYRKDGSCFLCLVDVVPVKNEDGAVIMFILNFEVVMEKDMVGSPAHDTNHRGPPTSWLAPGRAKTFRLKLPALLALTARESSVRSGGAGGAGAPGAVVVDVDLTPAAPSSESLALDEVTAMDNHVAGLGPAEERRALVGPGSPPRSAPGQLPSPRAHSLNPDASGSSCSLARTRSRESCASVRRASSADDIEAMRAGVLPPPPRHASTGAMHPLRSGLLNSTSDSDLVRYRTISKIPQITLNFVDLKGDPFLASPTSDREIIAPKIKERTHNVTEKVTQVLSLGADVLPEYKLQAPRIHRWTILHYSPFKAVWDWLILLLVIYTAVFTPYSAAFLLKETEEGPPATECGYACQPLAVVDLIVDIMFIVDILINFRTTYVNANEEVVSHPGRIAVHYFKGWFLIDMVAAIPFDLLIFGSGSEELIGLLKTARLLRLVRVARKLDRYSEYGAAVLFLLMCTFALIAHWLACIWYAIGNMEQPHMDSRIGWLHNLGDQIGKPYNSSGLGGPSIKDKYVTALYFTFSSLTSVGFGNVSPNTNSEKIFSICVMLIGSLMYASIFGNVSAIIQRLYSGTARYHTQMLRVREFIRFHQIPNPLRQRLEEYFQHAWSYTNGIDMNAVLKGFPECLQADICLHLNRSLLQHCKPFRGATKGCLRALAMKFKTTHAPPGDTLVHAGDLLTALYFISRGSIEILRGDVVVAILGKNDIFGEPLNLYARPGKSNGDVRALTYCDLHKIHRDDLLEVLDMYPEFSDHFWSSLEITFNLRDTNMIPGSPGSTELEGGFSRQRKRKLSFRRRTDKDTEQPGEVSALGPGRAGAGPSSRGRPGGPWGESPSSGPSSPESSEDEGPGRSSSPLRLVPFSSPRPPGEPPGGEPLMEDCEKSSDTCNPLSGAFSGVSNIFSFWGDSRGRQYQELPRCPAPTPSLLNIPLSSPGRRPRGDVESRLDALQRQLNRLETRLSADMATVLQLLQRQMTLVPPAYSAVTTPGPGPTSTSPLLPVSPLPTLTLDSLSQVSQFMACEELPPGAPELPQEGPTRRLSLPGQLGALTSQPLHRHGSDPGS

For orientation: Cmax means the maximum level reached in the sampled fluid or tissue. A word on the bioavailability: it is the share of a dose that reaches the circulation, judged against a reference dose that is usually intravenous. In general, IC50 refers to the concentration that inhibits the measured activity by half. In general, inhibition in vivo refers to how much of the control response was suppressed. The term inhibition denotes the change of the read-out against control, counted positive when it falls. For orientation: half-life means how long it takes for the measured level to halve. With `CC(C)(CC(=O)N[C@H]1C[C@@H]1c1cccc(Cl)c1)NCC(=O)N1C[C@@H](F)C[C@H]1C#N`, the Cmax in data set [1] came to 621 ng/mL. Besides, the Activity in the data set listed under Homo sapiens [2] is over 1300; with Mus musculus [3] it was 50%; in the data set on Mus musculus [5], 98%; in the data set with Mus musculus [7] it was 83%; in the data set filed under Homo sapiens [8], over 1300; with Mus musculus [11] it was “Dose-dependent effect”. Further, the values for the Activity in the data set listed under Homo sapiens [13], in the data set on Mus musculus [14] and in the data set on Mus musculus [15] were over 1300, 72% and 73%, respectively. This molecule showed a bioavailability in [4] of 42%. For the same molecule, the IC50 at Prolyl endopeptidase FAP and against Dipeptidyl peptidase 2 was over 20 µM throughout. The clearance in [6] was 22 mL/min/kg. Further, in the data set with Rattus norvegicus [9], the result was inactive. The inhibition in vivo at 10 mg/kg with Rattus norvegicus [10] is over 85%. Also, the inhibition in [12] amounted to 53%. The molecule further yielded an inhibition at 10 µM on hERG (KCNH2) of 11%. Besides, the half-life in data set [16] is 288 min.

These data come from ChEMBL document CHEMBL1152812, “Novel trans-2-aryl-cyclopropylamine analogues as potent and selective dipeptidyl peptidase IV inhibitors” (Bioorg Med Chem, 2009).
